pIC50: −log10 of the molar value.
Experiments:
Assay type in all cases: functional, cell-based
[1] = test system: HeLa; assay: Cytotoxicity against human HeLa cells after 72 hrs by XTT assay
How it was run: (§1)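 Cells grown in DMEM (A549, HT-29, HeLa) or RPMI1640 (HL-60), both with 10% heat-inactivated fetal bovine serum, were exposed to compound across a concentration range for 72 h at 37 °C in humidified air/CO₂ (19/1), then read by XTT. Measurements were in triplicate. IC50 is the concentration giving 50% proliferation inhibition versus untreated controls, reported as mean ± S.D. of three independent determinations.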

[2] = test system: HT-29; assay: Cytotoxicity against human HT-29 cells after 72 hrs by XTT assay; settings: HT-29, 72 h
How it was run: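 Cells grown in DMEM (A549, HT-29, HeLa) or RPMI1640 (HL-60), both with 10% heat-inactivated fetal bovine serum, were exposed to compound across a concentration range for 72 h at 37 °C in humidified air/CO₂ (19/1), then read by XTT. Measurements were in triplicate.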

[3] = test system: A549; assay: Cytotoxicity against human A549 cells after 72 hrs by XTT assay; settings: A549, 72 h; how it was run: as §1
[4] = test system: HL-60; assay: Cytotoxicity against human HL60 cells after 72 hrs by XTT assay; settings: HL-60, 72 h; how it was run: as §1

## COc1ccc(-c2oc3cc(OC)cc(O)c3c(=O)c2OC)cc1
[1]
  pIC50: 4.55
[2]
  pIC50: 4.59
[3]
  pIC50: 4.52

## C=C1CC[C@H]2C(C)(C)CCC[C@]2(C)[C@H]1CC/C(C)=C/COc1c(-c2ccc(O)cc2)oc2cc(O)cc(O)c2c1=O
[1]
  pIC50: 4.57
[2]
  pIC50: 4.52
[3]
  pIC50: 4.59

## CC(=O)c1c(O)cc2c(c1O)CCC(C)(C)O2
[1]
  pIC50: < 4.00
[2]
  pIC50: < 4.00
[3]
  pIC50: < 4.00
[4]
  pIC50: < 4.00

## COc1ccc(-c2oc3cc(O)cc(O)c3c(=O)c2OC)cc1 [ERMANIN]
[1]
  pIC50: 4.51
[2]
  pIC50: 4.49
[3]
  pIC50: 4.51

## CC(C)=CCC/C(C)=C/COc1c(C/C=C(\C)CCC=C(C)C)c(O)c2c(=O)cc(-c3ccccc3)oc2c1C/C=C(\C)CCC=C(C)C
[1]
  pIC50: 4.52
[2]
  pIC50: 4.49
[3]
  pIC50: 4.54

## CC(=O)c1c(O)c(C/C=C(\C)CCC=C(C)C)c(O)c(C/C=C(\C)CCC=C(C)C)c1O
[1]
  pIC50: 4.51
[2]
  pIC50: 4.70
[3]
  pIC50: 4.49
[4]
  pIC50: 4.72

## CC(=O)c1c(O)cc(O)c(C/C=C(\C)CC/C=C(\C)CCC=C(C)C)c1O
[1]
  pIC50: 4.89
[2]
  pIC50: 4.74
[3]
  pIC50: 4.66
[4]
  pIC50: 4.85

## CC(=O)c1c(O)cc2c(c1O)CCC(C)(CC/C=C(\C)CCC=C(C)C)O2 (stereo unspecified)
[1]
  pIC50: 4.52
[2]
  pIC50: < 4.00
[3]
  pIC50: < 4.00
[4]
  pIC50: 4.51

## CCCCCCCC/C=C\CCCCCCCCc1c(O)cc(O)c(C(C)=O)c1O
[1]
  pIC50: < 4.00
[2]
  pIC50: < 4.00
[3]
  pIC50: < 4.00
[4]
  pIC50: < 4.00

## C=C1CC[C@H]2C(C)(C)CCC[C@]2(C)[C@H]1CC/C(C)=C/Cc1c(O)cc2oc(-c3ccc(O)cc3)c(O)c(=O)c2c1O [DENTICULAFLAVONOL]
[1]
  pIC50: < 4.00
[2]
  pIC50: < 4.00
[3]
  pIC50: < 4.00

## C=C1CC[C@H]2C(C)(C)CCC[C@]2(C)[C@H]1CC/C(C)=C/COc1cc(O)c2c(=O)c(OC/C=C(\C)CC[C@H]3C(=C)CC[C@H]4C(C)(C)CCC[C@]34C)c(-c3ccc(O)cc3)oc2c1
[1]
  pIC50: < 4.00
[2]
  pIC50: < 4.00
[3]
  pIC50: < 4.00

## C=C1CC[C@H]2C(C)(C)CCC[C@]2(C)[C@H]1CC/C(C)=C/COc1c(-c2ccc(OC)cc2)oc2cc(O)cc(O)c2c1=O
[1]
  pIC50: 4.52
[2]
  pIC50: 4.49
[3]
  pIC50: 4.52

## CC(=O)c1c(O)cc(O)c(C/C=C(\C)CCC=C(C)C)c1O
[1]
  pIC50: 4.68
[2]
  pIC50: 4.72
[3]
  pIC50: 4.70
[4]
  pIC50: 4.72

## CC(=O)c1c(O)cc(O)cc1OC/C=C(\C)CC/C=C(\C)CCC=C(C)C
[1]
  pIC50: 4.51
[2]
  pIC50: 4.54
[3]
  pIC50: 4.49
[4]
  pIC50: 4.51

## CC(C)=CCC/C(C)=C/COc1c(-c2ccc(O)cc2)oc2cc(O)cc(O)c2c1=O
[1]
  pIC50: 4.64
[2]
  pIC50: 4.60
[3]
  pIC50: 4.57

## C=C1CC[C@H]2C(C)(C)CCC[C@]2(C)[C@H]1CC/C(C)=C/COc1cc(O)c2c(=O)c(O)c(-c3ccc(OC)cc3)oc2c1
[1]
  pIC50: < 4.00
[2]
  pIC50: < 4.00
[3]
  pIC50: < 4.00

## CC(=O)c1c(O)c2c(c3c1OC(C)(C)CC3)OC(C)(C)CC2
[1]
  pIC50: < 4.00
[2]
  pIC50: 4.49
[3]
  pIC50: < 4.00
[4]
  pIC50: 4.51

## O=c1c(O)c(-c2ccc(O)cc2)oc2cc(O)cc(O)c12 [KAEMPFEROL]
[1]
  pIC50: < 4.00
[2]
  pIC50: < 4.00
[3]
  pIC50: < 4.00

## C=C1CC[C@H]2C(C)(C)CCC[C@]2(C)[C@H]1CC/C(C)=C/Cc1c(O)cc(O)c2c(=O)c(O)c(-c3ccc(OC)cc3)oc12
[1]
  pIC50: < 4.00
[2]
  pIC50: < 4.00
[3]
  pIC50: < 4.00

## CC(=O)c1c(O)cc(O)c2c1OC(C)(C)CC2
[1]
  pIC50: < 4.00
[2]
  pIC50: < 4.00
[3]
  pIC50: < 4.00
[4]
  pIC50: < 4.00

## CC(C)=CCC/C(C)=C/COc1cc2oc(-c3ccccc3)cc(=O)c2c(O)c1C/C=C(\C)CCC=C(C)C
[1]
  pIC50: 4.52
[2]
  pIC50: 4.49
[3]
  pIC50: 4.49

## C=C1CC[C@H]2C(C)(C)CCC[C@]2(C)[C@H]1CC/C(C)=C/COc1cc(O)c2c(=O)c(OC/C=C(\C)CC[C@H]3C(=C)CC[C@H]4C(C)(C)CCC[C@]34C)c(-c3ccc(OC)cc3)oc2c1
[1]
  pIC50: < 4.00
[2]
  pIC50: < 4.00
[3]
  pIC50: < 4.00

## C=C1CC[C@H]2C(C)(C)CCC[C@]2(C)[C@H]1CC/C(C)=C/Cc1c(O)cc(O)c2c(=O)c(O)c(-c3ccc(O)cc3)oc12
[1]
  pIC50: 4.52
[2]
  pIC50: 4.54
[3]
  pIC50: 4.49

## CC(C)=CCC/C(C)=C/Cc1c(O)cc2oc(-c3ccccc3)cc(=O)c2c1O
[1]
  pIC50: 4.49
[2]
  pIC50: 4.48
[3]
  pIC50: 4.49

## COc1cc(O)c(C(C)=O)c(OC)c1 [XANTHOXYLIN]
[1]
  pIC50: < 4.00
[2]
  pIC50: < 4.00
[3]
  pIC50: < 4.00
[4]
  pIC50: < 4.00

## CC(C)=CCC/C(C)=C/COc1cc(O)c2c(=O)c(OC/C=C(\C)CCC=C(C)C)c(-c3ccc(O)cc3)oc2c1
[1]
  pIC50: < 4.00
[2]
  pIC50: 4.51
[3]
  pIC50: < 4.00

## CC(=O)c1ccc(C)cc1O
[1]
  pIC50: < 4.00
[2]
  pIC50: < 4.00
[3]
  pIC50: < 4.00
[4]
  pIC50: < 4.00

## CC(=O)c1c(O)cc(OC/C=C(\C)CC/C=C(\C)CCC=C(C)C)cc1O
[1]
  pIC50: 4.54
[2]
  pIC50: 4.51
[3]
  pIC50: 4.49
[4]
  pIC50: 4.49

## COc1cccc2c1C(=O)c1c(O)c3c(c(O)c1C2=O)C[C@@](O)(C(=O)CO)C[C@@H]3O[C@H]1C[C@H](N)[C@H](O)[C@H](C)O1 [DOXORUBICIN]
[1]
  pIC50: 6.54
[3]
  pIC50: 6.59

## COc1ccc(-c2oc3cc(O)cc(O)c3c(=O)c2O)cc1 [KAEMPFERIDE]
[1]
  pIC50: 4.64
[2]
  pIC50: 4.49
[3]
  pIC50: 4.66

## CCCCCCCC/C=C\CCCCCCCCOc1cc(O)c(C(C)=O)c(O)c1
[1]
  pIC50: 4.51
[2]
  pIC50: 4.51
[3]
  pIC50: 4.51
[4]
  pIC50: 4.49

## CC(=O)c1c(O)cc(O)cc1OCC=C(C)C
[1]
  pIC50: < 4.00
[2]
  pIC50: < 4.00
[3]
  pIC50: < 4.00
[4]
  pIC50: < 4.00

## CC(=O)c1c(OC/C=C(\C)CC/C=C(\C)CCC=C(C)C)cc(O)c(C/C=C(\C)CC/C=C(\C)CCC=C(C)C)c1O
[1]
  pIC50: < 4.00
[2]
  pIC50: < 4.00
[3]
  pIC50: < 4.00
[4]
  pIC50: 4.49

## CCCCCCCCCCCCCCCCCCOc1cc(O)c(C(C)=O)c(O)c1
[1]
  pIC50: < 4.00
[2]
  pIC50: < 4.00
[3]
  pIC50: < 4.00
[4]
  pIC50: < 4.00

## C=C1CC[C@H]2C(C)(C)CCC[C@]2(C)[C@H]1CC/C(C)=C/COc1cc(O)c2c(=O)c(O)c(-c3ccc(O)cc3)oc2c1
[1]
  pIC50: < 4.00
[2]
  pIC50: < 4.00
[3]
  pIC50: < 4.00

## CCCCCCCC/C=C\CCCCCCCCOc1cc(O)cc(O)c1C(C)=O
[1]
  pIC50: 4.51
[2]
  pIC50: < 4.00
[3]
  pIC50: < 4.00
[4]
  pIC50: 4.49

## O=c1cc(-c2ccccc2)oc2cc(O)cc(O)c12 [CHRYSIN]
[1]
  pIC50: 4.54
[2]
  pIC50: < 4.00
[3]
  pIC50: < 4.00

## CCCCCCCCCCCCCCCCCCOc1cc(O)cc(O)c1C(C)=O
[1]
  pIC50: < 4.00
[2]
  pIC50: < 4.00
[3]
  pIC50: < 4.00
[4]
  pIC50: < 4.00

## CC(=O)c1c(O)c(CC=C(C)C)c(O)c(CC=C(C)C)c1O
[1]
  pIC50: < 4.00
[2]
  pIC50: < 4.00
[3]
  pIC50: < 4.00
[4]
  pIC50: < 4.00

## CC(=O)c1c(O)cc(OCC=C(C)C)cc1O
[1]
  pIC50: 4.52
[2]
  pIC50: 4.51
[3]
  pIC50: < 4.00
[4]
  pIC50: 4.49

## CC(C)=CCC/C(C)=C/Cc1c(O)cc(O)c2c(=O)c(O)c(-c3ccc(O)cc3)oc12
[1]
  pIC50: 4.52
[2]
  pIC50: 4.52
[3]
  pIC50: 4.59

## CC(=O)c1c(O)cc(O)c(CC=C(C)C)c1O
[1]
  pIC50: 4.55
[2]
  pIC50: 4.52
[3]
  pIC50: 4.54
[4]
  pIC50: 4.49

## CC(=O)c1c(O)cc(O)cc1O [2,4,6-TRIHYDROXYACETOPHENONE]
[1]
  pIC50: < 4.00
[2]
  pIC50: < 4.00
[3]
  pIC50: < 4.00
[4]
  pIC50: < 4.00

## CCCCCCCC/C=C\CCCCCCCCOc1cc(O)c(C(C)=O)c(OCCCCCCCC/C=C\CCCCCCCC)c1
[1]
  pIC50: < 4.00
[2]
  pIC50: < 4.00
[3]
  pIC50: < 4.00
[4]
  pIC50: < 4.00

## CCCCCCCCCCCCCCCCCCc1c(O)cc(O)c(C(C)=O)c1O
[1]
  pIC50: 4.55
[2]
  pIC50: 4.59
[3]
  pIC50: 4.49
[4]
  pIC50: 4.51

## CC(C)=CCC/C(C)=C/Cc1c(O)cc2oc(-c3ccc(O)cc3)c(O)c(=O)c2c1O [MACARANGIN]
[1]
  pIC50: < 4.00
[2]
  pIC50: < 4.00
[3]
  pIC50: < 4.00
